This note sets out measurements from ChEMBL document CHEMBL5331127, “Discovery of ARD-2051 as a Potent and Orally Efficacious Proteolysis Targeting Chimera (PROTAC) Degrader of Androgen Receptor for the Treatment of Advanced Prostate Cancer” (J Med Chem, 2023).

The target in series [1] is T1, Androgen receptor (Homo sapiens) (UniProt P10275).
T1 sequence (whole entry): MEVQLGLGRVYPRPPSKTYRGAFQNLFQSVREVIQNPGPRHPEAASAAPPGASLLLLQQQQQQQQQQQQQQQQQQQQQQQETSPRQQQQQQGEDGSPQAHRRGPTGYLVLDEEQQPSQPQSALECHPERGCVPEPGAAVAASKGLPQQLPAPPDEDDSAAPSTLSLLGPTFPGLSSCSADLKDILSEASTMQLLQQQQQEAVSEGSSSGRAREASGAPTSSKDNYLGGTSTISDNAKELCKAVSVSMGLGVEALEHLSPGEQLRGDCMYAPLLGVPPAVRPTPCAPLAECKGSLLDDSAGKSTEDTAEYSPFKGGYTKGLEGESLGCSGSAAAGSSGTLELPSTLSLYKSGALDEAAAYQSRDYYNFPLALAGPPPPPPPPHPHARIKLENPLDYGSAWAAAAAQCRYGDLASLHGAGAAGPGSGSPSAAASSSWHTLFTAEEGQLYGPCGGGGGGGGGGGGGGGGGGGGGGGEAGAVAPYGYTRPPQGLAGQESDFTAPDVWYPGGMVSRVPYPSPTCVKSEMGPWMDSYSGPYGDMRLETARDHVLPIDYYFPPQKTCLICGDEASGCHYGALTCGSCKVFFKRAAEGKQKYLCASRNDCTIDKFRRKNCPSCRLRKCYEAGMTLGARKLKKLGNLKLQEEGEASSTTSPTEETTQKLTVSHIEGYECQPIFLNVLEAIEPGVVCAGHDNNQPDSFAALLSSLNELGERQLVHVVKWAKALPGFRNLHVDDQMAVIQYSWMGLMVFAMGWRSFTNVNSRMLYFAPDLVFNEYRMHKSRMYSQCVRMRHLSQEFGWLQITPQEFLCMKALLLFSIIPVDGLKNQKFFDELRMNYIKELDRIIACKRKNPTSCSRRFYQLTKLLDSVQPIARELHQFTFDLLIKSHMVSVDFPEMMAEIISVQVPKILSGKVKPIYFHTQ
The series can be described thus: Induction of androgen receptor degradation in human VCaP cells at 1 uM after 24 hrs by Western blotting analysis relative to control. Type of series: cell-based. In outline: (§1)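 VCaP cells treated for 24 h at 10, 100 or 1000 nM. AR protein measured by Western blotting.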

Series [2] deals with T1, Androgen receptor (Homo sapiens). The series can be described thus: Induction of androgen receptor degradation in human VCaP cells at 0.01 uM after 24 hrs by Western blotting analysis relative to control. Type of series: cell-based. In outline:
as §1
In general terms: Immunoblotting shows a protein as a band on a membrane.

Series [3] has the same target. The series can be described thus: Induction of androgen receptor degradation in human VCaP cells at 0.1 uM after 24 hrs by Western blotting analysis relative to control. It is filed as cell-based. Summed up:
as §1

Series [4] can be described thus: Drug concentration in ICR mouse plasma at 10 mg/kg, po measured after 1 hr. Type of series: ADME, organism-based. In outline: (§2)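 Mice given a single 10 mg/kg dose by oral gavage, 3 mice per time point. Plasma drug levels measured at 1, 3, 6 and 24 h; mean ± SD reported.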
Series [5] is described as follows: Drug concentration in ICR mouse plasma at 10 mg/kg, po measured after 6 hrs. It is filed as ADME, organism-based. Summed up:
as §2

Series [6] is described as follows: Drug concentration in ICR mouse plasma at 10 mg/kg, po measured after 3 hrs. Type of series: ADME, organism-based. In outline:
as §2

Structures are written as SMILES.

In the case of `C[C@H]1CC2(CCN(c3ccc(C(=O)N4CCN(CC5CN(c6ccc7c(c6)C(=O)N(C6CCC(=O)NC6=O)C7=O)C5)CC4)cc3)CC2)CN1c1ccc(C#N)c(Cl)c1` (stereo not given in full), the Activity in series [1] was more than 95%; in series [2] it was more than 90%; in series [3], more than 95%.

`N#Cc1ccc(N2CCC3(CCN(c4ccc(C(=O)N5CC6CC(C5)CN(C5CCN(c7ccc8c(c7)C(=O)N(C7CCC(=O)NC7=O)C8=O)CC5)C6)cc4)CC3)C2)cc1Cl` (stereo not given): the Activity in series [1] is 90%; in series [2], 23%; in series [3], 80%.

Turning to `N#Cc1ccc(N2CCC3(CCN(C(=O)c4ccc(N5CCN(C6CCN(c7ccc8c(c7)C(=O)N(C7CCC(=O)NC7=O)C8=O)CC6)CC5)cc4)CC3)C2)cc1Cl` (stereo not given), the Activity in series [1] was 56%; in series [2], less than 5%; in series [3], 43%.

`C[C@H]1CC2(CCN(c3ccc(C(=O)N4CCN(C5CCN(c6ccc7c(c6)C(=O)N(C6CCC(=O)NC6=O)C7=O)CC5)CC4)cc3)CC2)CN1c1ccc(C#N)c(Cl)c1` (stereo not given in full): the concentration at 1 h in series [4] was 238 ng/mL. Further, the values for the Activity in series [1], in series [2] and in series [3] were more than 95%, more than 90% and more than 95%, respectively. Further, in series [5], the concentration at 6 h was 104 ng/mL. The concentration at 3 h in series [6] was found to be 208 ng/mL.

Consider `N#Cc1ccc(N2CCC3(CCN(C(=O)c4ccc(C(=O)N5CCN(CC6CCN(c7ccc8c(c7)C(=O)N(C7CCC(=O)NC7=O)C8=O)CC6)CC5)cc4)CC3)C2)cc1Cl` (stereo not given), for which the Activity is 33% in series [1], less than 5% in series [2] and less than 5% in series [3].

As to `C[C@H]1CC2(CCN(c3ccc(C(=O)N4CC5(C4)CN(c4ccc6c(c4)C(=O)N(C4CCC(=O)NC4=O)C6=O)C5)cc3)CC2)CN1c1ccc(C#N)c(Cl)c1` (stereo not given in full), the Activity in series [1] is more than 95%; in series [2], 79%; in series [3] it was more than 95%.

On to `N#Cc1ccc(N2CCC3(CCN(c4ccc(C(=O)N5CCN(C6CCN(c7ccc8c(c7)C(=O)N(C7CCC(=O)NC7=O)C8=O)CC6)CC5)cc4)CC3)C2)cc1Cl` (stereo not given), for which the Activity in series [1] worked out at 95%; in series [2], 24%; in series [3], 74%.

Regarding `N#Cc1ccc(N2CCC3(CCN(c4ccc(C(=O)N5CCCN(C6CCN(c7ccc8c(c7)C(=O)N(C7CCC(=O)NC7=O)C8=O)CC6)CCC5)cc4)CC3)C2)cc1Cl` (stereo not given), the values for the Activity in series [1], in series [2] and in series [3] were 54%, less than 5% and 54%, respectively.

Turning to `N#Cc1ccc(N2CCC3(CCN(c4ccc(C(=O)N5CCC6(C5)CN(C5CCN(c7ccc8c(c7)C(=O)N(C7CCC(=O)NC7=O)C8=O)CC5)C6)cc4)CC3)C2)cc1Cl` (stereo not given), the Activity in series [1] came to 82%; in series [2] it was 20%; in series [3], 60%.

Consider `N#Cc1ccc(N2CCC3(CCN(c4ccc(C(=O)N5CCCN(C6CN(c7ccc8c(c7)C(=O)N(C7CCC(=O)NC7=O)C8=O)C6)CC5)cc4)CC3)C2)cc1Cl` (stereo not given), for which the Activity came out at 87% in series [1], 39% in series [2] and 70% in series [3].

In the case of `C[C@H]1CC2(CCN(c3ccc(C(=O)N4CCC(C5CN(c6ccc7c(c6)C(=O)N(C6CCC(=O)NC6=O)C7=O)C5)CC4)cc3)CC2)CN1c1ccc(C#N)c(Cl)c1` (stereo not given in full), the Activity in series [1] is 92%; in series [2], 12%; in series [3], 64%.

`N#Cc1ccc(N2CCC3(CCN(c4ccc(C(=O)N5CCN(C6CN(c7ccc8c(c7)C(=O)N(C7CCC(=O)NC7=O)C8=O)C6)CC5)cc4)CC3)C2)cc1Cl` (stereo not given): the Activity in series [1] is more than 95%; in series [2] it was 78%; in series [3], more than 95%.

On to `C[C@H]1N(c2ccc(C#N)c(Cl)c2)CCC12CCN(c1ccc(C(=O)N3CCN(C4CN(c5ccc6c(c5)C(=O)N(C5CCC(=O)NC5=O)C6=O)C4)CC3)cc1)CC2` (stereo not given in full), for which the Activity in series [1] was 91%; in series [2], 46%; in series [3] it was 68%.

`C[C@H]1CC2(CCN(c3ccc(C(=O)N4CCC(N5CCN(c6ccc7c(c6)C(=O)N(C6CCC(=O)NC6=O)C7=O)CC5)CC4)cc3)CC2)CN1c1ccc(C#N)c(Cl)c1` (stereo not given in full): the values for the Activity in series [1], in series [2] and in series [3] were more than 95%, 78% and more than 95%, respectively.

`N#Cc1ccc(N2CCC3(CCN(c4ccc(C(=O)N5CCCN(C6CCN(c7ccc8c(c7)C(=O)N(C7CCC(=O)NC7=O)C8=O)CC6)CC5)cc4)CC3)C2)cc1Cl` (stereo not given): the Activity in series [1] came to 92%; in series [2], 45%; in series [3], 80%.

Consider `C[C@H]1CC2(CCN(c3ccc(C(=O)N4C[C@@H]5C[C@H]4CN5C4CN(c5ccc6c(c5)C(=O)N(C5CCC(=O)NC5=O)C6=O)C4)cc3)CC2)CN1c1ccc(C#N)c(Cl)c1` (stereo not given in full), for which the Activity was more than 95% in series [1], more than 90% in series [2] and more than 95% in series [3].

On to `N#Cc1ccc(N2CCC3(CCN(c4ccc(C(=O)N5CC6(C5)CN(C5CCN(c7ccc8c(c7)C(=O)N(C7CCC(=O)NC7=O)C8=O)CC5)C6)cc4)CC3)C2)cc1Cl` (stereo not given), for which the Activity in series [1] is 73%; in series [2], less than 5%; in series [3] it was 46%.

With `N#Cc1ccc(N2CCC3(CCN(c4ccc(C(=O)N5CCN(CC6CN(c7ccc8c(c7)C(=O)N(C7CCC(=O)NC7=O)C8=O)C6)CC5)cc4)CC3)C2)cc1Cl` (stereo not given), the values for the Activity in series [1], in series [2] and in series [3] were 85%, 30% and 81%, respectively.

Regarding `C[C@H]1CC2(CCN(c3ccc(C(=O)N4CCN(CC5CCN(c6ccc7c(c6)C(=O)N(C6CCC(=O)NC6=O)C7=O)CC5)CC4)cc3)CC2)CN1c1ccc(C#N)c(Cl)c1` (stereo not given in full), the Activity in series [1] was more than 95%; in series [2] it was more than 90%; in series [3], more than 95%.

On to `C[C@@H]1N(c2ccc(C#N)c(Cl)c2)CCC12CCN(c1ccc(C(=O)N3CCN(C4CN(c5ccc6c(c5)C(=O)N(C5CCC(=O)NC5=O)C6=O)C4)CC3)cc1)CC2` (stereo not given in full), for which the Activity is more than 95% in series [1], 84% in series [2] and more than 95% in series [3].

Regarding `N#Cc1ccc(N2CCC3(CCN(c4ccc(C(=O)N5CC6(C5)CN(C5CN(c7ccc8c(c7)C(=O)N(C7CCC(=O)NC7=O)C8=O)C5)C6)cc4)CC3)C2)cc1Cl` (stereo not given), the Activity in series [1] was 81%; in series [2], 22%; in series [3], 62%.

In the case of `C[C@H]1CC2(CCN(c3ccc(C(=O)N4CCC(CN5CCN(c6ccc7c(c6)C(=O)N(C6CCC(=O)NC6=O)C7=O)CC5)CC4)cc3)CC2)CN1c1ccc(C#N)c(Cl)c1` (stereo not given in full), the Activity in series [1] is more than 95%; in series [2], 81%; in series [3] it was more than 95%.

In the case of `C[C@@H]1CC2(CCN(c3ccc(C(=O)N4CCN(C5CN(c6ccc7c(c6)C(=O)N(C6CCC(=O)NC6=O)C7=O)C5)CC4)cc3)CC2)CN1c1ccc(C#N)c(Cl)c1` (stereo not given in full), the Activity in series [1] is more than 95%; in series [2] it was 66%; in series [3], 93%.

Turning to `C[C@H]1CC2(CCN(c3ccc(C(=O)N4CC(N5CCN(c6ccc7c(c6)C(=O)N(C6CCC(=O)NC6=O)C7=O)CC5)C4)cc3)CC2)CN1c1ccc(C#N)c(Cl)c1` (stereo not given in full), the Activity is more than 95% in series [1], more than 90% in series [2] and more than 95% in series [3].

With `N#Cc1ccc(N2CCC3(CCN(c4ccc(C(=O)N5CCN(CC6CCN(c7ccc8c(c7)C(=O)N(C7CCC(=O)NC7=O)C8=O)CC6)CC5)cc4)CC3)C2)cc1Cl` (stereo not given), the values for the Activity in series [1], in series [2] and in series [3] were more than 95%, 24% and 80%, respectively.

`C[C@H]1CC2(CCN(c3ccc(C(=O)N4C[C@H]5C[C@@H]4CN5C4CN(c5ccc6c(c5)C(=O)N(C5CCC(=O)NC5=O)C6=O)C4)cc3)CC2)CN1c1ccc(C#N)c(Cl)c1` (stereo not given in full): the Activity is 95% in series [1], 54% in series [2] and 93% in series [3].

On to `C[C@H]1CC2(CCN(c3ccc(C(=O)N4CCN(C5CN(c6ccc7c(c6)C(=O)N(C6CCC(=O)NC6=O)C7=O)C5)CC4)cc3)CC2)CN1c1ccc(C#N)c(C(F)F)c1` (stereo not given in full), for which the values for the Activity in series [1], in series [2] and in series [3] were more than 95%, more than 90% and more than 95%, respectively.

Turning to `N#Cc1ccc(N2CCC3(CCN(c4ccc(C(=O)N5CCC(N6CCN(c7ccc8c(c7)C(=O)N(C7CCC(=O)NC7=O)C8=O)CC6)CC5)cc4)CC3)C2)cc1Cl` (stereo not given), the results for the Activity in series [1], in series [2] and in series [3] were more than 95%, 37% and 20%, respectively.

For `C[C@H]1CC2(CCN(c3ccc(C(=O)N4CCN(C5(C#N)CN(c6ccc7c(c6)C(=O)N(C6CCC(=O)NC6=O)C7=O)C5)CC4)cc3)CC2)CN1c1ccc(C#N)c(Cl)c1` (stereo not given in full), the results for the Activity in series [1], in series [2] and in series [3] were 88%, 81% and 93%, respectively.
